Columns and labels:
Cytosol aminopeptidase = biological target: T1, Cytosol aminopeptidase (Bos taurus, UniProt P00727); assay: Inhibition of bovine kidney cytosolic leucine aminopeptidase using L-leucine-p-nitroanilide as substrate after 30 mins by Dixon plot analysis
T1 sequence (P00727 whole entry): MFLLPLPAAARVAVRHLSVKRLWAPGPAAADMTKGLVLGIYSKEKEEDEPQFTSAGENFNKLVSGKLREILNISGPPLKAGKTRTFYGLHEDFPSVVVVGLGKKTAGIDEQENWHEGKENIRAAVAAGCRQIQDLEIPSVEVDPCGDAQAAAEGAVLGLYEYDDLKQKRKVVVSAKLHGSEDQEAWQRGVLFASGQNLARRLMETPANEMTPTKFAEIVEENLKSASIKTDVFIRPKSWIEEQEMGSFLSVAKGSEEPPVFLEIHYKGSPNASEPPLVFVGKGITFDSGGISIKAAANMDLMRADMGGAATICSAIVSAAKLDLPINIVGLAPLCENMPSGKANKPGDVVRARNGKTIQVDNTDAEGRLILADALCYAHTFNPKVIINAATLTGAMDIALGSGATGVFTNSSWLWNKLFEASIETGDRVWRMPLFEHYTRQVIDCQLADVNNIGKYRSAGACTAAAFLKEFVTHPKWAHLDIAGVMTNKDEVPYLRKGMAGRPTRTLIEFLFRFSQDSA
Outline: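 Cytosolic leucine aminopeptidase, purified by a published procedure, 20 Units per assay in 0.1 M Tris-HCl, 0.1 mM ZnCl2, 5 mM MnCl2, 1 M KCl, pH 8.0, at 30 °C. […] Ki came from Dixon plots of racemates.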

[1] = biological target: Bacterial leucyl aminopeptidase (Vibrio proteolyticus, UniProt Q01693); assay: Inhibition of Aeromonas proteolytica aminopeptidase using L-leucine-p-nitroanilide as substrate after 30 mins by Dixon plot analysis
Outline: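 Commercial Aeromonas proteolytica aminopeptidase, 2 mUnits per assay in 0.05 M Tris-HCl pH 7.5, 30 °C, started by adding enzyme. L-leucine-p-nitroanilide was set at its Km (0.02 mM). Release of p-nitroanilide was read continuously at 405 nm over 30 min for initial velocities. Ki was taken from Dixon plots, with racemic compounds tested up to their solubility limit.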

Aminopeptidase N = biological target: T2, Aminopeptidase N (Sus scrofa, UniProt P15145); assay: Inhibition of porcine kidney APN using L-leucine-p-nitroanilide as substrate after 30 mins by Dixon plot analysis
T2 sequence (P15145 whole entry): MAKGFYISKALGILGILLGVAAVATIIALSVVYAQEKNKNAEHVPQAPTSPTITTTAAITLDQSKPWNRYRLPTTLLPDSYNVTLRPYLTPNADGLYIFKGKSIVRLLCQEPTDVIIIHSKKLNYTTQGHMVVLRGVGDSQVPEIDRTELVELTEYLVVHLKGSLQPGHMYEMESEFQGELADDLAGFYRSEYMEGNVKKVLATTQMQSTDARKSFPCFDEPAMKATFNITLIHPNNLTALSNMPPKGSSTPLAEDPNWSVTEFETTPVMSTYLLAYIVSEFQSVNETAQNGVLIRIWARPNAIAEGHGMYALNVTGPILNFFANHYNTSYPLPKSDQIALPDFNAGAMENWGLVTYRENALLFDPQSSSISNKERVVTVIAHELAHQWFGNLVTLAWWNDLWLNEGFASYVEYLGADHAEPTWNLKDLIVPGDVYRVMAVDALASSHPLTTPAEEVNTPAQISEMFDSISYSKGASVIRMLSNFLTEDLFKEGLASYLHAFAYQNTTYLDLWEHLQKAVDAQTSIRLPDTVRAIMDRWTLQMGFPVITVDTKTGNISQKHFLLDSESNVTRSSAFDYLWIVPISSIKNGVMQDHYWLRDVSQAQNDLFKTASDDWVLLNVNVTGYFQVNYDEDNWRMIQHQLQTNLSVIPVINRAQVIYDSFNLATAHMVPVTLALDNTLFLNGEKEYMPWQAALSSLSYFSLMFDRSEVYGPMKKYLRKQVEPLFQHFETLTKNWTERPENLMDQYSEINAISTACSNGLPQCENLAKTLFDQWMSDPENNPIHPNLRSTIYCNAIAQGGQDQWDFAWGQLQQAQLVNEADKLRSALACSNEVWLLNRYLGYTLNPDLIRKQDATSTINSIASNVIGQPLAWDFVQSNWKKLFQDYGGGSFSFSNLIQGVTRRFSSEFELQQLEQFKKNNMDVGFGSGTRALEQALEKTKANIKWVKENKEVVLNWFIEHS

Bacterial leucyl aminopeptidase, sequence (Q01693 whole entry): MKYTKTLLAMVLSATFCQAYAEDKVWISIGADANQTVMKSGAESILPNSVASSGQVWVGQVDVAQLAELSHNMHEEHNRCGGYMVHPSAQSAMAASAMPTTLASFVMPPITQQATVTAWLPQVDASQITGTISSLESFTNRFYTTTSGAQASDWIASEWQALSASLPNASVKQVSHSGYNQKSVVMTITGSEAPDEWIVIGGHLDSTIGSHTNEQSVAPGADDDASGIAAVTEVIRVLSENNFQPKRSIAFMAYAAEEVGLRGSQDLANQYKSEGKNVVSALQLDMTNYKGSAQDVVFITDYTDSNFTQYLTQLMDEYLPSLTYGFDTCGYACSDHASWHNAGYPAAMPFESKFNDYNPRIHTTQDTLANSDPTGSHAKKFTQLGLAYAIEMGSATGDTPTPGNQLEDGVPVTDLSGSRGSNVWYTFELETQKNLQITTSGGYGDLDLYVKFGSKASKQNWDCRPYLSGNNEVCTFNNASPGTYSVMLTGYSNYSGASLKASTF

| Compound | Ki (Cytosol aminopeptidase) | Ki [1] | Ki (Aminopeptidase N) |
| --- | --- | --- | --- |
| NC1CCc2c(Br)ccc(-c3ccccc3)c2CC1=O (racemic) | 70 µM | 39 µM | – |
| NC1CCc2c(-c3ccccc3)ccc(Br)c2CC1=O (racemic) | > 100 µM | > 100 µM | 0.07 µM |
| NC1CCc2c(cccc2-c2ccccc2)CC1=O (racemic) | > 100 µM | > 100 µM | – |
| NC1CCc2c(-c3ccccc3)ccc(-c3ccccc3)c2CC1=O (racemic) | 50 µM | > 100 µM | 0.04 µM |
| NC1CCc2cccc(-c3ccccc3)c2CC1=O (racemic) | > 100 µM | 28 µM | – |
| NC1CCc2c(ccc3ccccc23)CC1=O (racemic) | > 100 µM | > 100 µM | 0.04 µM |

Results, then the compound that gave them:

| Ki (Cytosol aminopeptidase) | Ki [1] | Ki (Aminopeptidase N) | Compound |
| --- | --- | --- | --- |
| > 100 µM | > 100 µM | – | NC1CCc2c(Cl)cccc2CC1=O (racemic) |
| > 100 µM | > 100 µM | 0.1 µM | NC1CCc2ccc3ccccc3c2CC1=O (racemic) |
| > 100 µM | – | 0.006 µM | NC1CCc2c(Br)ccc(Br)c2CC1=O (racemic) |
| > 100 µM | > 100 µM | – | NC1CCc2c(Br)cccc2CC1=O (racemic) |
| > 100 µM | 900 µM | – | NC1CCc2ccccc2CC1=O (racemic) |
| > 100 µM | 213 µM | – | NC1CCc2cccc(Br)c2CC1=O (racemic) |

Reference: ChEMBL document CHEMBL1821575, “A novel amino-benzosuberone derivative is a picomolar inhibitor of mammalian aminopeptidase N/CD13” (Bioorg Med Chem, 2011)
